In ChEMBL document CHEMBL1649395, “Synthesis and antibacterial activity of novel ketolides with 11,12-sulfur contained aryl alkyl side chains” (2011):
≈ marks a conversion by molar mass, not a printed value.

Key:
Assay type in all cases: functional
[1] = tested on: Staphylococcus aureus; test: Antibacterial activity against methicillin-susceptible Staphylococcus aureus ATCC 29213 by broth microdilution method
Procedure, shortened: (§1)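 Strains were ATCC reference strains or clinical isolates from China's national antimicrobial resistance surveillance network (MOHNARIN). In vitro activity was measured by broth microdilution following NCCLS recommendations. Results are reported as minimum inhibitory concentration (MIC) in mg/L.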

[2] = tested on: Staphylococcus aureus; test: Antibacterial activity against methicillin-susceptible Staphylococcus aureus ANS46 by broth microdilution method; procedure, shortened: as §1
[3] = tested on: Staphylococcus epidermidis; test: Antibacterial activity against methicillin-susceptible Staphylococcus epidermidis 07C134 by broth microdilution method
Procedure, shortened: (§2)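 Clinical isolates were supplied by China's Ministry of Health National Antimicrobial Resistance Investigation Net (MOHNARIN). Activity was reported as minimum inhibitory concentration (MIC), determined by broth microdilution following NCCLS recommendations.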

[4] = tested on: Staphylococcus epidermidis; test: Antibacterial activity against methicillin-susceptible Staphylococcus epidermidis 07T202 by broth microdilution method; procedure, shortened: as §1
[5] = tested on: Staphylococcus epidermidis; test: Antibacterial activity against methicillin-resistant Staphylococcus epidermidis 07R066 by broth microdilution method; procedure, shortened: as §2
[6] = tested on: Staphylococcus epidermidis; test: Antibacterial activity against methicillin-resistant Staphylococcus epidermidis 07A066 by broth microdilution method; procedure, shortened: as §2
[7] = tested on: Streptococcus pyogenes; test: Antibacterial activity against erythromycin-susceptible Streptococcus pyogenes 07U084 by broth microdilution method; procedure, shortened: as §1
[8] = tested on: Streptococcus pyogenes; test: Antibacterial activity against erythromycin-susceptible Streptococcus pyogenes 07U086 by broth microdilution method; procedure, shortened: as §1
[9] = tested on: Streptococcus pneumoniae; test: Antibacterial activity against erythromycin-susceptible Streptococcus pneumoniae ATCC 49619 by broth microdilution method; procedure, shortened: as §1
[10] = tested on: Haemophilus influenzae; test: Antibacterial activity against erythromycin-susceptible Haemophilus influenzae ATCC 49247 by broth microdilution method; procedure, shortened: as §1
[11] = tested on: Haemophilus influenzae; test: Antibacterial activity against erythromycin-susceptible Haemophilus influenzae 07O114 by broth microdilution method; procedure, shortened: as §1
[12] = tested on: Haemophilus influenzae; test: Antibacterial activity against erythromycin-susceptible Haemophilus influenzae 07O339 by broth microdilution method; procedure, shortened: as §1
[13] = tested on: Haemophilus influenzae; test: Antibacterial activity against erythromycin-susceptible Haemophilus influenzae 07O394 by broth microdilution method; procedure, shortened: as §1
[14] = tested on: Streptococcus pneumoniae; test: Antibacterial activity against erythromycin-susceptible Streptococcus pneumoniae 07H252 by broth microdilution method; procedure, shortened: as §1
[15] = tested on: Streptococcus pyogenes; test: Antibacterial activity against erythromycin-resistant Streptococcus pyogenes 03-233 by broth microdilution method; procedure, shortened: as §2
[16] = tested on: Streptococcus pyogenes; test: Antibacterial activity against erythromycin-resistant Streptococcus pyogenes 01-533 by broth microdilution method; procedure, shortened: as §2
[17] = tested on: Streptococcus pneumoniae; test: Antibacterial activity against erythromycin-resistant Streptococcus pneumoniae 07D201 by broth microdilution method; procedure, shortened: as §2
[18] = tested on: Streptococcus pneumoniae; test: Antibacterial activity against erythromycin-resistant Streptococcus pneumoniae 07P390 by broth microdilution method; procedure, shortened: as §2

Row | Compound | MIC [1] [µg/mL] | MIC [2] [µg/mL] | MIC [3] [µg/mL] | MIC [4] [µg/mL] | MIC [5] [µg/mL] | MIC [6] [µg/mL] | MIC [7] [µg/mL] | MIC [8] [µg/mL] | MIC [9] [µg/mL] | MIC [10] [µg/mL] | MIC [11] [µg/mL] | MIC [12] [µg/mL] | MIC [13] [µg/mL] | MIC [14] [µg/mL] | MIC [15] [µg/mL] | MIC [16] [µg/mL] | MIC [17] [µg/mL] | MIC [18] [µg/mL]
1 | CC[C@H]1OC(=O)[C@H](C)C(=O)[C@H](C)[C@@H](O[C@@H]2O[C@H](C)C[C@H](N(C)C)[C@H]2O)[C@@](C)(OC)C[C@@H](C)C(=O)[C@H](C)[C@H]2N(CCCSc3ccccn3)C(=O)O[C@]12C | 0.125 (≈ 0.164 µM) | > 16 | 0.125 (≈ 0.164 µM) | > 16 | 0.125 (≈ 0.164 µM) | 0.125 (≈ 0.164 µM) | 0.016 (≈ 0.0209 µM) | 0.016 (≈ 0.0209 µM) | 0.016 (≈ 0.0209 µM) | 8 (≈ 10.5 µM) | 8 (≈ 10.5 µM) | 4 (≈ 5.24 µM) | 8 (≈ 10.5 µM) |  |  |  |  | 
2 | CC[C@H]1OC(=O)[C@H](C)C(=O)[C@H](C)[C@@H](O[C@@H]2O[C@H](C)C[C@H](N(C)C)[C@H]2O)[C@@](C)(OC)C[C@@H](C)C(=O)[C@H](C)[C@H]2N(CCCSc3nc4cc(OC)ccc4s3)C(=O)O[C@]12C | 0.5 (≈ 0.588 µM) | > 16 | 0.25 (≈ 0.294 µM) | 16 (≈ 18.8 µM) | 0.25 (≈ 0.294 µM) | 0.5 (≈ 0.588 µM) | 0.062 (≈ 0.0729 µM) | 0.062 (≈ 0.0729 µM) | 0.125 (≈ 0.147 µM) | 16 (≈ 18.8 µM) | 16 (≈ 18.8 µM) | 16 (≈ 18.8 µM) | 16 (≈ 18.8 µM) |  |  |  |  | 
3 | CC[C@H]1OC(=O)[C@H](C)C(=O)[C@H](C)[C@@H](O[C@@H]2O[C@H](C)C[C@H](N(C)C)[C@H]2O)[C@@](C)(OC)C[C@@H](C)C(=O)[C@H](C)[C@H]2N(CCCSc3nnc(C)s3)C(=O)O[C@]12C | 0.25 (≈ 0.318 µM) | > 32 | 0.125 (≈ 0.159 µM) | > 32 | 2 (≈ 2.55 µM) | 0.125 (≈ 0.159 µM) | ≤ 0.016 | 0.031 (≈ 0.0395 µM) | ≤ 0.016 | 2 (≈ 2.55 µM) | 2 (≈ 2.55 µM) | 2 (≈ 2.55 µM) | 2 (≈ 2.55 µM) | ≤ 0.016 | > 32 | 1 (≈ 1.27 µM) | 16 (≈ 20.4 µM) | 0.125 (≈ 0.159 µM)
4 | CC[C@H]1OC(=O)[C@H](C)C(=O)[C@H](C)[C@@H](O[C@@H]2O[C@H](C)C[C@H](N(C)C)[C@H]2O)[C@@](C)(OC)C[C@@H](C)C(=O)/C(C)=C/[C@]1(C)OC(=O)NCCCSc1ncnc2[nH]ncc12 | 0.5 (≈ 0.621 µM) | > 16 | 0.5 (≈ 0.621 µM) | > 16 | 0.5 (≈ 0.621 µM) | 0.5 (≈ 0.621 µM) | 0.25 (≈ 0.311 µM) | 0.25 (≈ 0.311 µM) | 0.5 (≈ 0.621 µM) | > 16 | > 16 | > 16 | > 16 | 8 (≈ 9.94 µM) | > 16 | 8 (≈ 9.94 µM) | > 16 | 16 (≈ 19.9 µM)
5 | CC[C@H]1OC(=O)[C@H](C)C(=O)[C@H](C)[C@@H](O[C@@H]2O[C@H](C)C[C@H](N(C)C)[C@H]2O)[C@@](C)(OC)C[C@@H](C)C(=O)[C@H](C)[C@H]2N(CCCSc3nncs3)C(=O)O[C@]12C | 0.25 (≈ 0.324 µM) | > 16 | 0.25 (≈ 0.324 µM) | > 16 | 0.5 (≈ 0.648 µM) | 0.25 (≈ 0.324 µM) | 0.062 (≈ 0.0804 µM) | 0.062 (≈ 0.0804 µM) | ≤ 0.016 | 2 (≈ 2.59 µM) | 2 (≈ 2.59 µM) | 2 (≈ 2.59 µM) | 2 (≈ 2.59 µM) | 2 (≈ 2.59 µM) | > 16 | 1 (≈ 1.3 µM) | > 16 | 0.5 (≈ 0.648 µM)
6 | CCCc1cnc(SCCCN2C(=O)O[C@]3(C)[C@@H](CC)OC(=O)[C@H](C)C(=O)[C@H](C)[C@@H](O[C@@H]4O[C@H](C)C[C@H](N(C)C)[C@H]4O)[C@@](C)(OC)C[C@@H](C)C(=O)[C@H](C)[C@@H]23)nc1 | 0.5 (≈ 0.62 µM) | > 16 | 0.5 (≈ 0.62 µM) | > 16 | 0.5 (≈ 0.62 µM) | 1 (≈ 1.24 µM) | 0.125 (≈ 0.155 µM) | 0.125 (≈ 0.155 µM) | 0.125 (≈ 0.155 µM) | 16 (≈ 19.8 µM) | 16 (≈ 19.8 µM) | 16 (≈ 19.8 µM) | 16 (≈ 19.8 µM) |  |  |  |  | 
7 | CC[C@H]1OC(=O)[C@H](C)C(=O)[C@H](C)[C@@H](O[C@@H]2O[C@H](C)C[C@H](N(C)C)[C@H]2O)[C@@](C)(OC)C[C@@H](C)C(=O)[C@H](C)[C@H]2N(CCCSc3nc(-c4ccccc4)c(-c4ccccc4)o3)C(=O)O[C@]12C | 4 (≈ 4.41 µM) | > 16 | 4 (≈ 4.41 µM) | > 16 | 4 (≈ 4.41 µM) | 2 (≈ 2.21 µM) | 0.5 (≈ 0.552 µM) | 0.5 (≈ 0.552 µM) | 1 (≈ 1.1 µM) | > 16 | > 16 | > 16 | > 16 |  |  |  |  | 
